Sampled rows, rich in hits. Any-hit rate of the full collection: about 1%.
FID counter – fluorescent intercalator displacement, NS3 helicase counter-screen. DNA fluorescent intercalator displacement, fluorescence. inhibition, % at 7.9 µM. 290,000 tested, 0.17% active; in the data active = inhibition above about 37%;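 note: 0% = vehicle and 100% = reference compound; higher means more ethidium bromide displaced from hairpin DNA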
RAD54 inh – inhibitors of human RAD54 branch migration. Q92698. RAD54 Holliday junction branch migration, FAM/BHQ fluorescence. inhibition, % at 10.4 µM. 360,000 tested, 0.14% active;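 active = mean normalized replicate activity at least 40 and at least half of replicates scoring 40 or more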;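 note: 0% = median of neutral control wells and 100% = median of positive control wells; inhibitors cause a drop in the FAM fluorescence signal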
PvdQ inh – blocks Pseudomonas aeruginosa PvdQ acylase activity; inhibition, % at 10 µM; purified PvdQ acylase, fluorescence plate reader; 340,000 tested, 0.063% active; AID 488965; in the data active = inhibition above about 30%, passing the limit was not always enough;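 note: 0% = vehicle neutral wells and 100% = reference inhibitor wells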
IMP-1 inh-1 – inhibitors of Pseudomonas aeruginosa IMP-1 metallo-beta-lactamase; inhibition, % at 5.6 µM; purified IMP-1, nitrocefin hydrolysis, epi-absorbance fluorescence; 290,000 tested, 0.45% active;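 active = inhibition above the mean plus 3 SD of all compounds in the same screening run, cut at about 4.5% in these data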;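 note: 0% = IMP-1 with DMSO and 100% = DMSO wells lacking enzyme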
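System: purified IMP-1; amount: IMP-1 0.2 nM before substrate addition; compound: single dose, 5.6 µM; times: 25 °C, 15 min preincubation, 25 min reaction; signal: Epi-absorbance via hydrolysed-nitrocefin quenching of white-plate fluorescence, 480/530 nm, EDTA stop; benchmarks: DMSO with and without IMP-1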
VIM-2 inhibitor – blocks Pseudomonas aeruginosa VIM-2 metallo-beta-lactamase; 290,000 tested, 0.89% active; inhibition, % at 5.6 µM; AID 1527; purified VIM-2, nitrocefin hydrolysis, epi-absorbance fluorescence;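 active = inhibition above the mean of all tested compounds plus 3 SD, cutoff set per screening run, cut at about 7.5% in these data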;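 note: red hydrolysis product quenches plate fluorescence so inhibitors raise well fluorescence; 0% = enzyme with DMSO and 100% = DMSO without enzyme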
IMP-1 inh-2 – blocks IMP-1 metallo-beta-lactamase in VIM-2 selectivity screen. shares compounds with VIM-2 inhibitor. purified IMP-1, nitrocefin hydrolysis, epi-absorbance fluorescence. inhibition, % at 5.6 µM. 1,300 tested, under 10 active; call rule not given here;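 note: 0% = enzyme with vehicle and 100% = vehicle without enzyme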
VIM-2 FRET ctr – VIM-2 FRET inhibition, artifact counter-screen | shares compounds with VIM-2 inhibitor | purified VIM-2, CCF2 FRET substrate hydrolysis | inhibition, % at 5.6 µM | 1,300 tested, 23% active | AID 1857;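 active = inhibition above the mean of all tested compounds plus 3 SD, cut at about 19% in these data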;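 note: 0% = VIM-2 plus DMSO and 100% = no enzyme wells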
TEM-1 counter – TEM-1 inhibition, counter-screen for VIM-2 inhibitors; 1,300 tested, 3% active; inhibition, % at 5.6 µM; shares compounds with VIM-2 inhibitor; Purified TEM-1, nitrocefin hydrolysis, epi-absorbance fluorescence;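 active = inhibition above that campaign's mean inhibition plus 3 SD, cut at about 0.46% in these data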;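 note: 0% = TEM-1 with DMSO and 100% = TEM-1 with 100 µM potassium clavulanate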
Target sequence (P62593 whole entry, looked up): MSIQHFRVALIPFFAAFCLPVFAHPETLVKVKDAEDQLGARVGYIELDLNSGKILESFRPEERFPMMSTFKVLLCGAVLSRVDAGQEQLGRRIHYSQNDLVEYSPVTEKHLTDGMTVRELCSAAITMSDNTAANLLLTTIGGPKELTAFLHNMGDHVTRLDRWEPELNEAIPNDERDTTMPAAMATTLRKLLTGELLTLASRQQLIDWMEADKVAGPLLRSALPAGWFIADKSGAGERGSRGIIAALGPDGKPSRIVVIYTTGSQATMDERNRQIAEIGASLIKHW
VIM-2 inh conf – confirmation of P. aeruginosa VIM-2 metallo-beta-lactamase inhibitors. 1,300 tested, 96% active. AID 2187. inhibition, % at 5.6 µM. shares compounds with VIM-2 inhibitor. purified VIM-2, nitrocefin hydrolysis, epi-absorbance;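 active = inhibition of the VIM-2 beta-lactamase enzyme above about 11% from the earlier first-round screen, limit read from the data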;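 note: 0% = VIM-2 with DMSO and 100% = buffer wells without enzyme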
* marks the source's active call; other numbers are inactive results; · = no result shown.

SMILES	FID counter	RAD54 inh	PvdQ inh	IMP-1 inh-1	VIM-2 inhibitor	IMP-1 inh-2	VIM-2 FRET ctr	TEM-1 counter	VIM-2 inh conf
Cc1cccn2c(=O)c3cc(C(=O)NCc4ccco4)c(=N)n(C4CCCCC4)c3nc12	0	32	-15	-1	6	·	·	·	·
CCOC(=O)c1cnc(-n2nc(C)cc2C)nc1NCc1ccc2c(c1)OCO2	-5	-21	-4	-5	58*	-3	-33	1.6*	89*
Cc1c(C)c2ccc(OCC(=O)N3CCC[C@@H]3C(=O)O)c(C)c2oc1=O	-15	0	-8	-4	41*	-3	64*	-11	48*
COC(=O)c1c(NC(=O)c2ccccc2F)sc(C(=O)N2CCOCC2)c1C	-30	-41	-11	-2	13*	-3	1	-7	20*
CCCNC(=O)Nc1ccc2c(c1)C(=O)N(C)[C@H]1CC[C@H](CC(=O)NCc3ccccc3)O[C@H]1CO2	·	-10	·	·	·	·	·	·	·
CNC[C@@H]1Oc2ccc(NC(=O)Nc3cccc4ccccc34)cc2CC(=O)N([C@H](C)CO)C[C@H]1C	·	-21	·	·	·	·	·	·	·
CN(c1ccccc1)S(=O)(=O)c1ccc2ccccc2c1	-14	10	-13	-3	0	·	·	·	·
Cc1nc(-c2ccccn2)nc(SCC(=O)c2ccc(F)cc2)c1Cl	-22	·	6	-6	50*	-5	-24	-6	67*
O=c1[nH]c(=S)[nH]c2nc(-c3cccs3)cc(C(F)(F)F)c12	-6	1	-30	-5	13*	-3	4	-7	15*
CCN1CCN(C(=O)c2cc3c(=O)n(C)c4ccccc4c3n2C)CC1	14	35	23	-3	17*	-3	4	-6	22*
C[C@H]1CCCCO[C@H](CN(C)C(=O)Nc2ccccc2)[C@@H](C)CN([C@@H](C)CO)C(=O)c2cc(N(C)C)ccc2O1	·	-9	·	·	·	·	·	·	·
CCN(CC)CC(=O)Nc1ccc(C)cc1Br	-3	-9	-22	-3	-4	·	·	·	·
c1ccc2nc3c(nc2c1)c1ccccc1n3CCN1CCOCC1	18	·	-4	-3	12*	-3	2	-6	18*
CCCN(CCC)CCCNC(=O)c1cc2c(=O)n(CC)c3ccccc3c2s1	10	26	-13	1	14*	-2	-2	-5	21*
Cc1ccc(-n2ncc(C(=O)Nc3cc(Cl)ccc3Cl)c2C2CCNCC2)cc1	17	·	-9	-1	-1	·	·	·	·
CN1CCN(C(=O)CCn2c(=O)c3cccn3c3cccnc32)CC1	12	8	-3	-1	14*	-4	-2	-6	26*
COC(=O)c1c(NC(=O)C(=O)NCCCN2CCOCC2)sc2c1CCCC2	13	17	7	-4	13*	-2	0	-1	19*
CCCc1cc(=O)oc2c(C)c(OCC(=O)NC3CCN(Cc4ccccc4)CC3)ccc12	15	-1	0	-3	16*	-3	-6	-7	27*
CN(CCNC(=O)c1cc2c(=O)n(C)c3ccccc3c2n1C)Cc1ccccc1	13	52*	-10	-1	17*	-4	2	-8	26*
Cc1ccc(S(=O)(=O)Nc2ccc3c(c2)C(=O)N([C@@H](C)CO)C[C@H](C)[C@@H](CN(C)C(=O)Nc2c(C)noc2C)O3)cc1	·	-7	·	·	·	·	·	·	·
Cn1c(=O)n(C)c2cc(/C=N/n3cnnc3)ccc21	-4	·	-5	-3	15*	-3	1	-6	45*
Cc1nc2sc(C)c(C)c2c(=O)[nH]1	0	-1	-7	-1	0	·	·	·	·
Oc1c(Br)cc(/C=N/n2c(-c3ccccc3)n[nH]c2=S)c(O)c1Br	2	2	5	-5	34*	-3	58*	-8	43*
CCCCN(CC)CCCNC(=O)C1CCN(c2ncnc3c2sc2cccc(F)c23)CC1	19	·	-9	1	30*	0	4	-6	38*
O=C1c2cccc3c(N4CCCCC4)ccc(c23)C(=O)N1CCO	-26	-68	1	1	13*	0	2	-5	25*
SMILES	FID counter	RAD54 inh	PvdQ inh	IMP-1 inh-1	VIM-2 inhibitor	IMP-1 inh-2	VIM-2 FRET ctr	TEM-1 counter	VIM-2 inh conf
CCN(CC)CCNC(=S)Nc1ccc2nc(N3CCOCC3)cc(C)c2c1	15	2	-28	-2	0	·	·	·	·
C[C@@H]1CN([C@@H](C)CO)C(=O)c2cc(NS(=O)(=O)c3ccc(F)cc3)ccc2O[C@@H](C)CCCCO[C@@H]1CN(C)Cc1ccccc1	·	-2	·	·	·	·	·	·	·
C[C@@H]1CN([C@H](C)CO)S(=O)(=O)c2ccc(-c3cccnc3)cc2O[C@@H]1CN(C)C(=O)c1cccc(F)c1	·	-1	·	·	·	·	·	·	·
CCn1cc(C(=O)NCCCN2CCCC(C)C2)c(=O)c2cc(S(=O)(=O)N3CCc4ccccc4C3)ccc21 (stereo not given)	9	-20	-8	0	1	·	·	·	·
O=C(CSc1nnc(NC(=O)C2CC2)s1)NCc1ccccc1Cl	-9	3	-4	-3	29*	-3	53*	-6	35*
COc1ccc(C=O)c2[nH]c3c(Cl)ncnc3c12	-4	-1	-15	-4	16*	-3	-7	-5	24*
Cc1cccn2c(=O)c3cc(C(=O)N4CCCC(C)C4)sc3nc12 (stereo not given)	-33	-15	-15	-4	15*	-3	-2	-7	21*
C[C@H](CO)N1C[C@H](C)[C@H](CN(C)Cc2ccc3c(c2)OCO3)OCCCC[C@H](C)Oc2ccc(NC(=O)C3CCCCC3)cc2C1=O	·	-2	·	·	·	·	·	·	·
O=C(CC(F)(F)F)N1C[C@H]2[C@@H](c3ccccc31)[C@@H](CO)N2C(=O)c1cccnc1	·	-2	·	·	·	·	·	·	·
CN1CCN(c2ccc(NC(=O)COc3ccccc3Cl)cc2)CC1	10	9	6	-3	20*	-3	-1	-6	40*
CC(C)CN=c1cc(-c2ccccc2)oc2ccc(Cl)cc12	17	·	-6	0	5	·	·	·	·
COCC(=O)N(C)C[C@H]1Oc2ncc(C3=CCCC3)cc2C(=O)N([C@H](C)CO)C[C@@H]1C	·	6	·	·	·	·	·	·	·
O=c1oc2ccccc2nc1/C=C(O)/C=C\c1ccccc1	-9	·	-8	-1	-4	·	·	·	·
Cc1nc2cc(-c3ccc(Cl)cc3)nn2c(NCCN(C)C)c1C	27	·	0	-3	19*	-2	-3	-7	44*
COc1cc2c(cc1OC)/C(=C/C(=O)c1ccc(F)cc1)NCC2	-21	11	-12	-2	14*	-3	-5	-6	19*
C[C@@H]1CCCCO[C@@H](CN(C)S(=O)(=O)c2cn(C)cn2)[C@H](C)CN([C@@H](C)CO)C(=O)c2cc(NS(=O)(=O)c3ccccc3)ccc2O1	·	-1	·	·	·	·	·	·	·
